According to ChEMBL document CHEMBL3865790, “2-(Phenylsulfonyl)quinoline N-hydroxyacrylamides as potent anticancer agents inhibiting histone deacetylase” (Eur J Med Chem, 2016):
Calls of active or inactive are those of the source. The calls are words filed in the database; no cut-off is given here.

What was measured:
[1] = Antiproliferative activity against human HL60 cells after 48 hrs by SRB assay; type: functional, HL-60
Procedure, shortened: (§1)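 Cells grown in RPMI 1640 with 10% FBS and antibiotics, then seeded in medium with 5% FBS. A T0 plate was fixed with 10% TCA at 24 h. Remaining cells were exposed to compound or DMSO for 48 h, TCA-fixed, and stained with 0.4% SRB in 1% acetic acid. Dye was solubilized in 10 mM Trizma base and read at 515 nm.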

[2] = Antiproliferative activity against human HCT116 cells after 48 hrs by SRB assay; type: functional, HCT-116; procedure, shortened: as §1
[3] = Antiproliferative activity against human PC3 cells after 48 hrs by SRB assay; type: functional, PC-3; procedure, shortened: as §1
[4] = Antiproliferative activity against human A549 cells after 48 hrs by SRB assay; type: functional; procedure, shortened: as §1
Histone deacetylase 1 = Histone deacetylase 1 (Homo sapiens, UniProt Q13547); assay: Inhibition of C-terminal His/FLAG-tagged full length recombinant human HDAC1 expressed in baculovirus expression system assessed as release of 7-amino-4-methylcoumarin by fluorogenic assay
Chain of Histone deacetylase 1 (Q13547 whole entry): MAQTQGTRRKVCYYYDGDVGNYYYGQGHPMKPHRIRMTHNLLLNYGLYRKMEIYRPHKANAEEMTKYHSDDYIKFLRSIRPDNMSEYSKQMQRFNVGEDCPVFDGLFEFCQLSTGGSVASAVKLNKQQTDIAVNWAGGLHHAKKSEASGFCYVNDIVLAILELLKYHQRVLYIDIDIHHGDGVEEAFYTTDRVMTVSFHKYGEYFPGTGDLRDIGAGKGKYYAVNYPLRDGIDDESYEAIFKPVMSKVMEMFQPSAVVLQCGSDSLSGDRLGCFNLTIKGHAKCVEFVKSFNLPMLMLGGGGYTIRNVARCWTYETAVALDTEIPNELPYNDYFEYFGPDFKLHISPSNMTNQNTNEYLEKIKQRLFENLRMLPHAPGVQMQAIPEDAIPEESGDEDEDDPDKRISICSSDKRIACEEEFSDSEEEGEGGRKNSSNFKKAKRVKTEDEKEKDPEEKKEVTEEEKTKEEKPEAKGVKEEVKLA

Histone deacetylase 2 = Histone deacetylase 2 (Homo sapiens, UniProt Q92769); assay: Inhibition of full length recombinant human HDAC2 expressed in baculovirus expression system assessed as release of 7-amino-4-methylcoumarin by fluorogenic assay
Chain of Histone deacetylase 2 (Q92769 whole entry): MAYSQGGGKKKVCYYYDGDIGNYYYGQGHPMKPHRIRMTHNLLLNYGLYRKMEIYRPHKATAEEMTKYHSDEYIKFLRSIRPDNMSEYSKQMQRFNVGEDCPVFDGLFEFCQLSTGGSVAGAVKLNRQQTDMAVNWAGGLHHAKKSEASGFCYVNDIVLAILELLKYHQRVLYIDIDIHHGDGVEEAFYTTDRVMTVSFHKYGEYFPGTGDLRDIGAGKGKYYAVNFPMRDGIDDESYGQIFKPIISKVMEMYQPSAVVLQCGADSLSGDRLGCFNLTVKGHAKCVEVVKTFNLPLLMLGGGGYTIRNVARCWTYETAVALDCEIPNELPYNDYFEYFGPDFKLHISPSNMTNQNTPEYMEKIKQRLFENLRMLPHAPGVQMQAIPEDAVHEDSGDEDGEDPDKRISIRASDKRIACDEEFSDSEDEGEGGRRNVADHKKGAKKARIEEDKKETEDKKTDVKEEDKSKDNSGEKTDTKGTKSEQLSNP

[5] = biological target: T1, Protein deacetylase HDAC6 (Homo sapiens, UniProt Q9UBN7); assay: Inhibition of full length recombinant human HDAC6 expressed in baculovirus expression system assessed as release of 7-amino-4-methylcoumarin by fluorogenic assay
T1 sequence (Q9UBN7 whole entry): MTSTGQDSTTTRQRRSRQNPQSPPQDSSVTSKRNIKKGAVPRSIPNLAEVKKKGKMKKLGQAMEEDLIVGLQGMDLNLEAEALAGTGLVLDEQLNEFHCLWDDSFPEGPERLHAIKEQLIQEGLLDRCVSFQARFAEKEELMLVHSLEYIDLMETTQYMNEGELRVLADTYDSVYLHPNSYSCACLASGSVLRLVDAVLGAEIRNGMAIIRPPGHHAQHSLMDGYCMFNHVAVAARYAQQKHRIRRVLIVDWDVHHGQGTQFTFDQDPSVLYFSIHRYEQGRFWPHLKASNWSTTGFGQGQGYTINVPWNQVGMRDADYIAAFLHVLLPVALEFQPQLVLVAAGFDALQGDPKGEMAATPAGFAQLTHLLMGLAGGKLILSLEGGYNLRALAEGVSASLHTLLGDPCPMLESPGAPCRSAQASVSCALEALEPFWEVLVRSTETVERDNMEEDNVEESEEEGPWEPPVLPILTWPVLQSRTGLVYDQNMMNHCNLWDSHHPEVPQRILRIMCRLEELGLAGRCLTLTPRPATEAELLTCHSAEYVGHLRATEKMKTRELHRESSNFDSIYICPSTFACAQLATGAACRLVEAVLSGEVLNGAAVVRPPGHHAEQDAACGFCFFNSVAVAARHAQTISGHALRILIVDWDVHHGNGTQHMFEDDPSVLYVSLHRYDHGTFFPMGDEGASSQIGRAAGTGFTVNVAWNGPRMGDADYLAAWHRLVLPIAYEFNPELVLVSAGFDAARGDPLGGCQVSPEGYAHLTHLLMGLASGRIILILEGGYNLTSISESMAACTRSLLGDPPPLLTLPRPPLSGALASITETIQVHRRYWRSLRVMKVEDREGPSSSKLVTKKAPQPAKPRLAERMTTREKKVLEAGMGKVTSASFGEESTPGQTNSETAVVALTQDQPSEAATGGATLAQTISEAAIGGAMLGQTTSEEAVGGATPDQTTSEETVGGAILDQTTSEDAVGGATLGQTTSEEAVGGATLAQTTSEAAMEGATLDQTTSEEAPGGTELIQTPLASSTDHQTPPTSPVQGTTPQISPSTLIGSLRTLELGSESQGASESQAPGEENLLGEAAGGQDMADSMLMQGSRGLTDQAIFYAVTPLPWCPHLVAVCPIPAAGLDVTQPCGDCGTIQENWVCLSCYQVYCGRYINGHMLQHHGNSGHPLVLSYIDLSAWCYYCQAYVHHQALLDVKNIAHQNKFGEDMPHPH

Histone deacetylase 8 = biological target: T2, Histone deacetylase 8 (Homo sapiens, UniProt Q9BY41); assay: Inhibition of His-tagged full length recombinant human HDAC8 expressed in baculovirus expression system assessed as release of 7-amino-4-methylcoumarin by fluorogenic assay
T2 sequence (Q9BY41 whole entry): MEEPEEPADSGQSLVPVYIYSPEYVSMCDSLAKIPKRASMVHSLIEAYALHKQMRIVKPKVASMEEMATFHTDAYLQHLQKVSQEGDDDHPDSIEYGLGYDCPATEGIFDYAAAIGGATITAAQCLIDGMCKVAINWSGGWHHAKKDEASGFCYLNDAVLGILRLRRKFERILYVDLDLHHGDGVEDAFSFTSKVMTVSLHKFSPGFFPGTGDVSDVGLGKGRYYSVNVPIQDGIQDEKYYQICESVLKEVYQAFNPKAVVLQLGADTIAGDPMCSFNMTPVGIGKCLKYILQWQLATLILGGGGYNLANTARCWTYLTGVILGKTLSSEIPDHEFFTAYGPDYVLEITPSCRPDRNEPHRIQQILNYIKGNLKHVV

HCT-116 [6] = settings: Homo sapiens, at 0.3 µM
PC-3 = settings: Homo sapiens, at 0.3 µM
HCT-116 [7] = assay: Antitumor activity in human HCT116 cells xenografted in nude mouse assessed as tumor growth inhibition administered daily through oral route; type: functional, cell-based
Procedure, shortened: (§2)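 Male nude mice, 8 weeks old, implanted s.c. in the right flank with 1 x 10^7 log-phase HCT116 cells in PBS. Four groups of 7 received vehicle, 50 or 100 mg/kg test compound, or 200 mg/kg reference p.o. daily to endpoint, dosed at 10 mL/kg scaled to body weight. Tumor volume was taken as (w² × l)/2, and mice were monitored for adverse effects.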

[8] = Antitumor activity against human HCT116 cells xenografted in nude mouse assessed as tumor growth inhibition at 50 mg/kg, po qd; type: functional; settings: HCT-116, po, read-out: TGI; procedure, shortened: as §2
[9] = Antitumor activity against human HCT116 cells xenografted in nude mouse assessed as tumor growth inhibition at 100 mg/kg, po qd; type: functional; settings: HCT-116, po, read-out: TGI; procedure, shortened: as §2
Mus musculus [10] = assay: Toxicity in nude mouse xenografted with human HCT116 cells assessed as change in body weight at 50 to 100 mg/kg, po qd; type: organism-based, HCT-116; settings: in vivo
Mus musculus [11] = assay: Toxicity in nude mouse xenografted with human HCT116 cells assessed as change in body weight at 200 mg/kg, po qd; type: organism-based, HCT-116; settings: in vivo

| SMILES | GI50 ([1]; Homo sapiens, HL-60, 48 h) [nM] | GI50 ([2]; Homo sapiens, HCT-116, 48 h) [nM] | GI50 ([3]; Homo sapiens, PC-3, 48 h) [nM] | GI50 ([4]; Homo sapiens, A549, 48 h) [nM] | further results |
| --- | --- | --- | --- | --- | --- |
| O=C(/C=C/c1ccc(C(=O)c2ccc3ccccc3n2)cc1)NO | 1150 | 360 | 560 | 1130 | – |
| O=C(/C=C/c1cccc(S(=O)(=O)c2ccc3cccc(F)c3n2)c1)NO | 720 | 440 | 320 | 640 | IC50 (Histone deacetylase 1): 5.74 nM; IC50 (Histone deacetylase 2): 15 nM; IC50 [5]: 5.89 nM; IC50 (Histone deacetylase 8): 200 nM; inhibition (HCT-116 [6]): Active; inhibition (PC-3): Active |
| COc1ccc2nc(S(=O)(=O)c3cccc(/C=C/C(=O)NO)c3)ccc2c1 | 720 | 240 | 280 | 350 | – |
| COc1ccc(S(=O)(=O)c2ccc3cc(/C=C/C(=O)NO)ccc3n2)cc1 | 1140 | 1390 | 1350 | 4750 | – |
| O=C(/C=C/c1cccc(S(=O)(=O)c2ccc3cc(Cl)ccc3n2)c1)NO | 1330 | 920 | 760 | 1010 | – |
| COc1ccc(S(=O)(=O)c2ccc3ccc(/C=C/C(=O)NO)cc3n2)cc1 | 830 | 240 | 1010 | 1510 | – |
| COc1ccc(S(=O)(=O)c2nc3ccccc3cc2/C=C/C(=O)NO)cc1 | > 10000 | > 10000 | > 10000 | > 10000 | – |
| O=C(/C=C/c1cccc(S(=O)(=O)c2ccc3ccccc3n2)c1)NO | 290 | 80 | 150 | 270 | IC50 (Histone deacetylase 1): 14 nM; IC50 (Histone deacetylase 2): 11.5 nM; IC50 [5]: 15 nM; IC50 (Histone deacetylase 8): 130 nM; TGI (HCT-116 [7]): Dose-dependent effect; inhibition in vivo at 50 mg/kg [8]: 32.2%; inhibition in vivo at 100 mg/kg [9]: 58.8%; Activity (Mus musculus [10]): Non-Toxic; inhibition (HCT-116 [6]): Active; inhibition (PC-3): Active |
| O=C(CCCCCCC(=O)Nc1ccccc1)NO [VORINOSTAT] | – | – | – | – | GI50 [1]: 1740 nM; GI50 [2]: 150 nM; GI50 [3]: 730 nM; GI50 [4]: 1020 nM; Activity (Mus musculus [11]): Non-Toxic |
| O=C(/C=C/c1ccc(S(=O)(=O)c2ccc3ccccc3n2)cc1)NO | 800 | 310 | 490 | 880 | – |
| O=C(/C=C/c1cccc(S(=O)(=O)c2ccccn2)c1)NO | 1980 | 1480 | 2650 | 1710 | – |
| COc1ccc(S(=O)(=O)c2ccc3cccc(/C=C/C(=O)NO)c3n2)cc1 | 1170 | 310 | 790 | 1320 | – |
| O=C(/C=C/c1cccc(S(=O)(=O)c2ccc3cccc(Cl)c3n2)c1)NO | 2640 | 1310 | 1350 | 1420 | – |
| O=C(/C=C/c1cccc(C(=O)c2ccc3ccccc3n2)c1)NO | 1230 | 350 | 470 | 840 | – |
| O=C(/C=C/c1cccc(S(=O)(=O)Nc2ccccc2)c1)NO [BELINOSTAT] | 1090 | 130 | 390 | 780 | IC50 [5]: 50 nM; inhibition (HCT-116 [6]): Active; inhibition (PC-3): Active |
| COc1ccc(S(=O)(=O)c2ccc3c(/C=C/C(=O)NO)cccc3n2)cc1 | > 10000 | > 10000 | > 10000 | > 10000 | – |
